Test results from ChEMBL document CHEMBL1156453, “Cellular characterization of a novel focal adhesion kinase inhibitor” (J Biol Chem, 2007).

How the values were obtained:
[1] = Inhibition of 10% serum-stimulated cell migration of rat REF52 cells at 1.0 uM pretreated for 30 mins measured after 6 hrs by transwell assay relative to control; format: functional
In short: (§1)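 Modified Boyden transwell, 8-μm pores. REF52 cells (1 × 10⁵) pretreated 30 min with inhibitor, which stayed in both chambers. Attractant was 10% FBS in the lower chamber, or membrane underside coated with 1.5 μg/ml fibronectin overnight at 4 °C under serum-free DMEM. Migration 6 h at 37 °C. Underside cells fixed, crystal-violet stained and counted in four fields. Triplicates normalized to untreated control; ANOVA then t-tests.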

[2] = Inhibition of fibronectin-stimulated cell migration of rat REF52 cells at 1.0 uM pretreated for 30 mins measured after 6 hrs by transwell assay relative to control; format: functional; in short: as §1
[3] = Inhibition of 10% serum-stimulated cell migration of rat REF52 cells at 10 uM pretreated for 30 mins measured after 6 hrs by transwell assay relative to control; format: functional; in short: as §1
[4] = Inhibition of fibronectin-stimulated cell migration of rat REF52 cells at 10 uM pretreated for 30 mins measured after 6 hrs by transwell assay relative to control; format: functional; in short: as §1
[5] = Inhibition of cell migration of rat REF52 cells assessed as reduction in rate of movement of cell into wound at 1 uM by wound healing assay in presence of 10% serum; format: functional; parameters: scale not given: the % may be the effect or the level left
In short: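 Confluent REF52 monolayers wounded with a pipette tip, with inhibitor added at wounding. Starting 1 h later, cells filmed for 9 h at 37 °C by DIC time-lapse microscopy. Nuclei of single cells tracked, and speed taken as track length divided by total movie time.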

[6] = tested on: NIH3T3; assay: Inhibition of focal adhesion turnover in wounded mouse NIH3T3 cells expressing GFP-paxillin assessed as average adhesion life-time at 1 uM by TIRF microscopy; format: functional
[7] = target: Protein-tyrosine kinase 2-beta (Homo sapiens, UniProt Q14289); assay: Inhibition of Pyk2
In short: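 Recombinant Pyk2 was run in parallel with the FAK kinase assay. That assay measures phosphorylation of a poly(Glu/Tyr) (4:1) substrate in an ELISA read with anti-phosphotyrosine (PY20) and an HRP secondary. Compounds were serially diluted at ½-log steps from a 1 μm top concentration, each concentration was run in triplicate, and IC50 was fitted by the Hill slope model.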

[8] = target: Tyrosine-protein kinase ABL1 (Homo sapiens) (UniProt P00519); assay: Inhibition of human Abl at 1 uM
[9] = Inhibition of ACK at 1 uM
In short: (§2)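 Recombinant kinases were screened in a commercial profiling panel with the compound at a single concentration of 1 μM. The read-out is percent inhibition of each enzyme's kinase activity.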

[10] = target: RAC-alpha serine/threonine-protein kinase (Homo sapiens) (UniProt P31749); assay: Inhibition of AKT at 1 uM
[11] = target: Protein DBF4 homolog A (Homo sapiens) (UniProt Q9UBU7); assay: Inhibition of ASK at 1 uM
Protein DBF4 homolog A (Homo sapiens), sequence (Q9UBU7 whole entry): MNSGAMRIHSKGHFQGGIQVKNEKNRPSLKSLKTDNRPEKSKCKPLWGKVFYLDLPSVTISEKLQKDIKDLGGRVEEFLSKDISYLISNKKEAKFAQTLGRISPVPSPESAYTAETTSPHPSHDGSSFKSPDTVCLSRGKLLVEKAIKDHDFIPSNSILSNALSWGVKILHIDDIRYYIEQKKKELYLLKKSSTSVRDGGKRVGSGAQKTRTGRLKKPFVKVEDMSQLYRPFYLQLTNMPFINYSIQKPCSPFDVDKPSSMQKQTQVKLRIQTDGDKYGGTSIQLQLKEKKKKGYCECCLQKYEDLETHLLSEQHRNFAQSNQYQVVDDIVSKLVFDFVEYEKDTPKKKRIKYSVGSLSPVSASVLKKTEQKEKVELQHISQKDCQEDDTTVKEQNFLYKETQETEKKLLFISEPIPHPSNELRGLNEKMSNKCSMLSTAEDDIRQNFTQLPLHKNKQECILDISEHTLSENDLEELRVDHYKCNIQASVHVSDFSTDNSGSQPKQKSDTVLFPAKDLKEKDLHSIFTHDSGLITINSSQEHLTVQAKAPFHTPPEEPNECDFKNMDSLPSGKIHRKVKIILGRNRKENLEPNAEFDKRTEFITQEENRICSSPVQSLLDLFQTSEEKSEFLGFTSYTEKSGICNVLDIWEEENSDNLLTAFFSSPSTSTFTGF

[12] = target: Tyrosine-protein kinase BTK (Homo sapiens) (UniProt Q06187); assay: Inhibition of BTK at 1 uM
Tyrosine-protein kinase BTK (Homo sapiens), sequence (Q06187 whole entry): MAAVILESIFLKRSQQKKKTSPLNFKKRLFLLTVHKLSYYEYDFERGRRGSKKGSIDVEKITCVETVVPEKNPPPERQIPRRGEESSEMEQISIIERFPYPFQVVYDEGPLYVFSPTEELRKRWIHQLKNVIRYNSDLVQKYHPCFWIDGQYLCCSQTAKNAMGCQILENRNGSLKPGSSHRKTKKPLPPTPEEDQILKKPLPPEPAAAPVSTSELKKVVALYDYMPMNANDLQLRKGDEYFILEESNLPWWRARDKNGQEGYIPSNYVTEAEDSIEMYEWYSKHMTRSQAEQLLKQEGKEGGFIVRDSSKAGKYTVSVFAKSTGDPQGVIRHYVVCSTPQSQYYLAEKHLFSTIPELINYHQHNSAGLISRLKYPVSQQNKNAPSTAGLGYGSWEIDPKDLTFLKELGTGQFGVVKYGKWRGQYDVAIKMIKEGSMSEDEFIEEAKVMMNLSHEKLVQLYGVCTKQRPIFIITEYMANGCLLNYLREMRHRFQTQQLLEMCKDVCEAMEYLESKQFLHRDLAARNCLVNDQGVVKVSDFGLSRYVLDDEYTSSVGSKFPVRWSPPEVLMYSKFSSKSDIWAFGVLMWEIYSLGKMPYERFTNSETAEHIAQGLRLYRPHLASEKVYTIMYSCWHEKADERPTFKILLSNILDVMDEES

[13] = target: RAF proto-oncogene serine/threonine-protein kinase (Homo sapiens) (UniProt P04049); assay: Inhibition of human c-RAF at 1 uM
RAF proto-oncogene serine/threonine-protein kinase (Homo sapiens), sequence (P04049 whole entry): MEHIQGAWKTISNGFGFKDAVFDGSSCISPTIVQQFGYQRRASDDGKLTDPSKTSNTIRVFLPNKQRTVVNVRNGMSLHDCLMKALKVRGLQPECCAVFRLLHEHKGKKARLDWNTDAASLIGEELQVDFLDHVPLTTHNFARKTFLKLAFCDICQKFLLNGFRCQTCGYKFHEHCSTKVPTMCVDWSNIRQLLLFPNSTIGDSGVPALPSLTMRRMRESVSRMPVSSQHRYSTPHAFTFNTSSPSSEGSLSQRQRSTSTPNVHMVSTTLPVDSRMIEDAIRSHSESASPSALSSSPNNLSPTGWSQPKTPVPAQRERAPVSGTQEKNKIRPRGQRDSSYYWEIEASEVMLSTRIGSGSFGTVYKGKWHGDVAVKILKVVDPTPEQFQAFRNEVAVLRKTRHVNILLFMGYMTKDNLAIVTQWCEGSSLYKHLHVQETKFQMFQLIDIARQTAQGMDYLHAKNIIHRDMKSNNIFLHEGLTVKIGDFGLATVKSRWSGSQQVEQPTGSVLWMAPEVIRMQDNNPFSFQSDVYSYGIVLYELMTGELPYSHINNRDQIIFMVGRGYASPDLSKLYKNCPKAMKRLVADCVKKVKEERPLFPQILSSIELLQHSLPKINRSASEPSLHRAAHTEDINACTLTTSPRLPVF

[14] = target: Calcium/calmodulin-dependent protein kinase type IV (Homo sapiens) (UniProt Q16566); assay: Inhibition of human CaMK4 at 1 uM
Calcium/calmodulin-dependent protein kinase type IV (Homo sapiens), sequence (Q16566 whole entry): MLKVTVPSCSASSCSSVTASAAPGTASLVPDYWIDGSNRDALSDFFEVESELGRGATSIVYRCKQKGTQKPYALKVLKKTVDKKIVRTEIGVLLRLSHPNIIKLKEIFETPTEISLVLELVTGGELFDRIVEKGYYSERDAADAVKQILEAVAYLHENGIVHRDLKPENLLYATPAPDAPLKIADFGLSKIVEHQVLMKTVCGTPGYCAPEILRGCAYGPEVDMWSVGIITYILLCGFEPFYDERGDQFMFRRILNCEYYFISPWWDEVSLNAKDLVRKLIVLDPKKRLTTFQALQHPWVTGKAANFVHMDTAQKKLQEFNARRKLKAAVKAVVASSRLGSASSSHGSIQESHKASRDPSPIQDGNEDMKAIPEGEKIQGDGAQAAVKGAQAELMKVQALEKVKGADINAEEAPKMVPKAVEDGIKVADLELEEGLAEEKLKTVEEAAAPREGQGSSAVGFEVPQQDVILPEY

[15] = target: Cyclin-dependent kinase 1/cyclin B1 (Homo sapiens) (UniProt P06493+P14635); assay: Inhibition of human CDK1/cyclinB at 1 uM; format: protein-complex assay; in short: as §2
[16] = target: Cyclin-dependent kinase 2 (Homo sapiens) (UniProt P24941); assay: Inhibition of human CDK2/cyclinA at 1 uM
[17] = target: Cyclin-dependent kinase 2 (Homo sapiens) (UniProt P24941); assay: Inhibition of human CDK2/cyclinE at 1 uM
[18] = target: Cyclin-dependent kinase 3 (Homo sapiens) (UniProt Q00526); assay: Inhibition of human CDK3/cyclinE at 1 uM
Cyclin-dependent kinase 3 (Homo sapiens), sequence (Q00526 whole entry, looked up): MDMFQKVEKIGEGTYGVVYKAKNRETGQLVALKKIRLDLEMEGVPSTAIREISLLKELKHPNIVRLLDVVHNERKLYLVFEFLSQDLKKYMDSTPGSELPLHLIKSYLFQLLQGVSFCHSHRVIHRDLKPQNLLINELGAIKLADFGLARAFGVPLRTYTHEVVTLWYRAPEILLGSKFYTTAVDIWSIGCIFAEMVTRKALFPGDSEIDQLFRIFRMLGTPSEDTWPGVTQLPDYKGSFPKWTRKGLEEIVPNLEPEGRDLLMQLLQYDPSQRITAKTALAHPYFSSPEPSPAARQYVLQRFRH

[19] = species on record: Homo sapiens; assay: Inhibition of human CDK5/p35 at 1 uM; in short: as §2
[20] = target: CDK6/cyclin D3 (Homo sapiens) (UniProt P30281+Q00534); assay: Inhibition of human CDK6/cyclinD3 at 1 uM; format: protein-complex assay
[21] = target: Cyclin-dependent kinase 7 (Homo sapiens, UniProt P50613); assay: Inhibition of human CDK7/cyclinH/MAT1 at 1 uM; in short: as §2
[22] = target: Serine/threonine-protein kinase Chk1 (Homo sapiens) (UniProt O14757); assay: Inhibition of CHK1 at 1 uM; in short: as §2
[23] = target: Proto-oncogene tyrosine-protein kinase Src (Homo sapiens) (UniProt P12931); assay: Inhibition of human cSRC at 1 uM
[24] = target: Epidermal growth factor receptor (Homo sapiens) (UniProt P00533); assay: Inhibition of human EGFR at 1 uM
[25] = target: Ephrin type-A receptor 2 (Homo sapiens) (UniProt P29317); assay: Inhibition of EphA2 at 1 uM
[26] = target: Ephrin type-B receptor 2 (Homo sapiens) (UniProt P29323); assay: Inhibition of EphB2 at 1 uM
[27] = target: Glycogen synthase kinase-3 beta (Homo sapiens, UniProt P49841); assay: Inhibition of human GSK3-beta at 1 uM; in short: as §2
Glycogen synthase kinase-3 beta, sequence (P49841 whole entry, looked up): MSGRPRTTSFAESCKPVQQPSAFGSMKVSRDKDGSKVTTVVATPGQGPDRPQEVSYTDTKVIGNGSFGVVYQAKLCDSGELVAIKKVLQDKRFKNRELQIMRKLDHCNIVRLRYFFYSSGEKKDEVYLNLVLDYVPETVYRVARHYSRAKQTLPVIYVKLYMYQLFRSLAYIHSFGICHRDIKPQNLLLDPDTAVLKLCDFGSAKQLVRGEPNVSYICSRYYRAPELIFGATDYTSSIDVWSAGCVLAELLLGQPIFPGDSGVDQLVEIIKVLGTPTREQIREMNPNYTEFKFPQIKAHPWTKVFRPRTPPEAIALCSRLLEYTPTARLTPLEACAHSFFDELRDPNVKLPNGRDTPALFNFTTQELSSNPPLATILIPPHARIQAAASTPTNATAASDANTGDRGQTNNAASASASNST

[28] = target: Tyrosine-protein kinase Fyn (Homo sapiens) (UniProt P06241); assay: Inhibition of Fyn at 1 uM
[29] = target: Insulin receptor (Homo sapiens) (UniProt P06213); assay: Inhibition of IR at 1 uM
[30] = target: Insulin-like growth factor 1 receptor (Homo sapiens) (UniProt P08069); assay: Inhibition of IGF1R at 1 uM
Insulin-like growth factor 1 receptor (Homo sapiens), sequence (P08069 31-736 limits assumed): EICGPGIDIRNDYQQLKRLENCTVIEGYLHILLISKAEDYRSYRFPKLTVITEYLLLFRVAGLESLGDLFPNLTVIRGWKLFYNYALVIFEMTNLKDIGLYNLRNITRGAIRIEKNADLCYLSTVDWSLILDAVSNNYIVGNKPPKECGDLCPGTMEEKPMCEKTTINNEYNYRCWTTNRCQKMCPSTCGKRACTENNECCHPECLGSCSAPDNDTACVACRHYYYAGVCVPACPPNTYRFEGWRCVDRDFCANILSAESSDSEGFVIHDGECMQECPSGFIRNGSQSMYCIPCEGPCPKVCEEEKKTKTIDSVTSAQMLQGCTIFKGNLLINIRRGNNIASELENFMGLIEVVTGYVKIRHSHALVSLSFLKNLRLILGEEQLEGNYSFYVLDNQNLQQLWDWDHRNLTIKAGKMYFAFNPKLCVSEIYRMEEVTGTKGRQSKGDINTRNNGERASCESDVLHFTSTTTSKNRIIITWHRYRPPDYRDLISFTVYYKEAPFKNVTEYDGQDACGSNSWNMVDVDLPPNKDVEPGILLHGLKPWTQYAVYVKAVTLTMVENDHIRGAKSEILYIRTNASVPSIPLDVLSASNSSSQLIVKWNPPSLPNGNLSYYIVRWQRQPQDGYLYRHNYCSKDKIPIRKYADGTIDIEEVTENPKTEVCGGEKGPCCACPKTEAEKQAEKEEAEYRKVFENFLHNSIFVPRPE
Insulin-like growth factor 1 receptor (Homo sapiens), sequence (P08069 741-1367 limits assumed): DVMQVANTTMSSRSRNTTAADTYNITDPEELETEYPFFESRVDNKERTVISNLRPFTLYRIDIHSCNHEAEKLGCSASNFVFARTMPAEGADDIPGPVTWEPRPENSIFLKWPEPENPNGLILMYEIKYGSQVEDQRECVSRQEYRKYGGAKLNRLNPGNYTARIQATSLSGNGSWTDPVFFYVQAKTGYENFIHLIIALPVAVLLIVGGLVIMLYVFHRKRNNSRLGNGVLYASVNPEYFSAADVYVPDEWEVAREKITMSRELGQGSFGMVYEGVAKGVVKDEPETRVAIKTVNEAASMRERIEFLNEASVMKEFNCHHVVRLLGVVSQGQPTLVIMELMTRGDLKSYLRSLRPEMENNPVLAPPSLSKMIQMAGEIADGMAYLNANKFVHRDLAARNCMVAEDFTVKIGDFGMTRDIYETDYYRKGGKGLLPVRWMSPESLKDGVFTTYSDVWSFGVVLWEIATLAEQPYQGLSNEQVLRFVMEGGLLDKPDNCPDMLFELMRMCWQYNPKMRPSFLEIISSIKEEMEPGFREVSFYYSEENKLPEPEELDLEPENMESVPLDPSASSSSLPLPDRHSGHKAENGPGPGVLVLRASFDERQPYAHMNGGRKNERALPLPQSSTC

[31] = target: Inhibitor of nuclear factor kappa-B kinase subunit beta (Homo sapiens) (UniProt O14920); assay: Inhibition of human IKK-beta at 1 uM
[32] = target: Tyrosine-protein kinase JAK3 (Homo sapiens) (UniProt P52333); assay: Inhibition of JAK3 at 1 uM
[33] = target: Protein kinase C theta type (Homo sapiens) (UniProt Q04759); assay: Inhibition of PKCtheta at 1 uM
[34] = target: Mitogen-activated protein kinase 8 (Homo sapiens) (UniProt P45983); assay: Inhibition of human JNK1alpha1 at 1 uM
Mitogen-activated protein kinase 8 (Homo sapiens), sequence (P45983 whole entry): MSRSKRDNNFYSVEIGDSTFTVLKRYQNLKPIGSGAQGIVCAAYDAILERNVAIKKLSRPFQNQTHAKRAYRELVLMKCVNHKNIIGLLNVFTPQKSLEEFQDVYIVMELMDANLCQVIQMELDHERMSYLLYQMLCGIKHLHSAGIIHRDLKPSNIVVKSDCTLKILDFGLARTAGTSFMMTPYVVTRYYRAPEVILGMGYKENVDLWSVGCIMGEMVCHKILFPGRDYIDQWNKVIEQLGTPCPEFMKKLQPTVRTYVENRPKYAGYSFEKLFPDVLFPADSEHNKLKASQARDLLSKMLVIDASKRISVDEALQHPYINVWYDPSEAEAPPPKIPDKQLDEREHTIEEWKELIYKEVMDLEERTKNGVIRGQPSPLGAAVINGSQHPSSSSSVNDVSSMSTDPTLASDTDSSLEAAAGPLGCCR

CS(=O)(=O)c1cccc(CNc2nc(Nc3ccc4c(c3)CCC(=O)N4)ncc2C(F)(F)F)c1
Activity [1]: 1 | Activity [2]: 2.2 | Activity [3]: 0.3 | Activity [4]: 0.5 | Activity [5]: 27% | Time [6]: 33.1 min | IC50 [7]: > 1000 nM | inhibition [8]: 8% | inhibition [9]: 29% | inhibition [10]: 0% | inhibition [11]: 1% | inhibition [12]: 11% | inhibition [13]: 0% | inhibition [14]: 0% | inhibition [15]: 77% | inhibition [16]: 50% | inhibition [17]: 44% | inhibition [18]: 44% | inhibition [19]: 0% | inhibition [20]: 15% | inhibition [21]: 86% | inhibition [22]: 13% | inhibition [23]: 1% | inhibition [24]: 0% | inhibition [25]: 15% | inhibition [26]: 11% | inhibition [27]: 64% | inhibition [28]: 28% | inhibition [29]: 27% | inhibition [30]: 21% | inhibition [31]: 56% | inhibition [32]: 27% | inhibition [33]: 36% | inhibition [34]: 4%
